Assay results published in ChEMBL document CHEMBL1140972, “Synthesis and structure-activity relationship of 3-phenylquinoxaline 1,4-di-N-oxide derivatives as antimalarial agents” (Eur J Med Chem, 2008).

Columns and labels:
Plasmodium falciparum [1] = experiment: Antimalarial activity after 48 hrs against chloroquine-sensitive Plasmodium falciparum 3D7 by [3H]hypoxanthine uptake; format: functional, organism-based
Summary of the method: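 Asynchronous culture (65-75% rings, 0.5% parasitemia, 2.5% final hematocrit) in RPMI 1640 with 0.5% Albumax II, 0.2% glucose, 0.03% L-glutamine and 5 µM hypoxanthine. Triplicate wells with a 3-fold series of 10.0–0.0412 µg/mL; final DMSO ≤0.01%. 37 °C, 5% CO2: 24 h, then 0.2 µCi/well [3H]hypoxanthine for a further 24 h. Frozen, harvested, scintillation-counted. IC50 from curve fit; mean of 2–3 experiments.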

Plasmodium falciparum [2] = experiment: Antimalarial activity after 48 hrs against chloroquine-resistant Plasmodium falciparum K1 by [3H]hypoxanthine uptake; format: functional, organism-based
Summary of the method: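 Asynchronous P. falciparum K1 culture (65-75% ring stage, 0.5% parasitemia; chloroquine, pyrimethamine, cycloguanil resistant) at 2.5% hematocrit in RPMI 1640 with 0.5% Albumax II, glucose, L-glutamine, 5 µM hypoxanthine. Triplicate 3-fold dilutions 10.0–0.0412 µg/mL, DMSO ≤0.01% final, 37 °C, 5% CO2. [3H]-hypoxanthine (0.2 µCi/well) added at 24 h, incorporation counted after further 24 h. IC50 by curve fit, 2–3 experiments.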

KB = experiment: Cytotoxicity against human KB cells after 48 hrs by alamar blue assay; format: cell-based
[3] = Selectivity index, ratio of IC50 for human KB cells to IC50 for chloroquine-sensitive Plasmodium falciparum 3D7; format: toxicity, cell-based; conditions: read-out: Ratio IC50
Summary of the method: (§1)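 KB IC50 divided by the parasite IC50 (K1 or 3D7). KB cells seeded at 4×10^4 cells/mL in RPMI 1640 with 10% heat-inactivated FCS and grown 24 h. Triplicate dilution series then added for 72 h. AlamarBlue for 2–4 h, fluorescence ex 530/em 585 nm, IC50 by curve fit. Podophyllotoxin as positive control.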

[4] = Selectivity index, ratio of IC50 for human KB cells to IC50 for chloroquine-resistant Plasmodium falciparum K1; format: toxicity, cell-based; conditions: read-out: Ratio IC50; summary of the method: as §1
[5] = Resistant index, ratio of IC50 for chloroquine-resistant Plasmodium falciparum K1 to IC50 for chloroquine-sensitive Plasmodium falciparum 3D7; format: functional
Summary of the method: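 IC50 against K1 divided by IC50 against 3D7 (drug-sensitive NF54 clone). Both from [3H]-hypoxanthine incorporation over 48 h: asynchronous cultures at 0.5% parasitemia, 2.5% hematocrit, 3-fold dilutions 10.0–0.0412 µg/mL in triplicate. Label added at 24 h. Means of 2–3 independent experiments.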

SMILES	IC50 (Plasmodium falciparum [1]) [µM]	IC50 (Plasmodium falciparum [2]) [µM]	IC50 (KB) [µM]	selectivity ratio [3]	selectivity ratio [4]	Ratio IC50 [5]
CCOC(=O)c1c(-c2ccccc2)[n+]([O-])c2ccc(Cl)cc2[n+]1[O-]	3.22	–	–	–	–	–
COC(=O)c1ccc(-c2c(C#N)[n+]([O-])c3ccccc3[n+]2[O-])cc1	6.54	–	–	–	–	–
CCOC(=O)c1c(-c2ccccc2)[n+]([O-])c2ccccc2[n+]1[O-]	> 10	–	–	–	–	–
N#Cc1c(-c2ccc(Cl)cc2)[n+]([O-])c2ccc(F)cc2[n+]1[O-]	4.21	–	–	–	–	–
CCOC(=O)c1c(-c2ccccc2)[n+]([O-])c2cc(F)c(F)cc2[n+]1[O-]	> 10	–	–	–	–	–
Cc1ccc2c(c1)[n+]([O-])c(C#N)c(-c1ccc(F)cc1)[n+]2[O-]	0.88	0.37	11.2	12.7	30.4	0.42
COC(=O)c1ccc(-c2c(C#N)[n+]([O-])c3cc(Cl)ccc3[n+]2[O-])cc1	> 20	–	–	–	–	–
N#Cc1c(-c2ccc(OC(F)(F)F)cc2)[n+]([O-])c2ccccc2[n+]1[O-]	1.27	0.27	2.76	2.17	10.3	0.21
COc1cc([C@@H]2c3cc4c(cc3[C@H](O)[C@H]3COC(=O)[C@H]23)OCO4)cc(OC)c1OC [PODOFILOX]	–	–	0.003	–	–	–
Cc1ccc(-c2c(C#N)[n+]([O-])c3cc(C(F)(F)F)ccc3[n+]2[O-])cc1	0.72	0.87	3.17	4.4	3.64	1.21
Cc1cc2c(cc1C)[n+]([O-])c(-c1ccc(OC(F)(F)F)cc1)c(C#N)[n+]2[O-]	> 5	–	–	–	–	–
N#Cc1c(-c2ccc(OC(F)(F)F)cc2)[n+]([O-])c2ccc(F)cc2[n+]1[O-]	1.7	> 8	2.61	1.54	–	–
COc1ccc(-c2c(C#N)[n+]([O-])c3cc(Cl)c(Cl)cc3[n+]2[O-])cc1	> 20	–	–	–	–	–
COC(=O)c1ccc(-c2c(C#N)[n+]([O-])c3cc(C(F)(F)F)ccc3[n+]2[O-])cc1	2.03	–	–	–	–	–
N#Cc1c(-c2ccc(F)cc2)[n+]([O-])c2ccccc2[n+]1[O-]	3.91	–	–	–	–	–
COc1ccc2c(c1)[n+]([O-])c(C#N)c(-c1ccc(C)cc1)[n+]2[O-]	0.81	2.29	16.9	20.9	7.39	2.83
N#Cc1c(-c2ccc(Cl)cc2)[n+]([O-])c2ccc(C(F)(F)F)cc2[n+]1[O-]	1.56	1.77	2.76	1.77	1.56	1.13
N#Cc1c(-c2ccc(OC(F)(F)F)cc2)[n+]([O-])c2ccc(C(F)(F)F)cc2[n+]1[O-]	1.93	0.55	13.5	6.97	24.4	0.28
CCOC(=O)c1c(-c2ccc(C)cc2)[n+]([O-])c2ccccc2[n+]1[O-]	> 10	–	–	–	–	–
Cc1ccc(-c2c(C(=O)O)[n+]([O-])c3ccccc3[n+]2[O-])cc1	> 10	–	–	–	–	–

SMILES	IC50 (Plasmodium falciparum [1]) [µM]	IC50 (Plasmodium falciparum [2]) [µM]	IC50 (KB) [µM]	selectivity ratio [3]	selectivity ratio [4]	Ratio IC50 [5]
N#Cc1c(-c2ccc(Cl)cc2)[n+]([O-])c2ccc(Cl)cc2[n+]1[O-]	> 5	–	–	–	–	–
Cc1ccc2c(c1)[n+]([O-])c(C#N)c(-c1ccc(Cl)cc1)[n+]2[O-]	0.48	0.19	9.25	19.3	49.5	0.39
COC(=O)c1ccc(-c2c(C#N)[n+]([O-])c3cc(F)ccc3[n+]2[O-])cc1	> 20	–	–	–	–	–
N#Cc1c(-c2ccc(OC(F)(F)F)cc2)[n+]([O-])c2ccc(Cl)cc2[n+]1[O-]	0.71	0.93	2.35	3.31	2.53	1.31
COc1ccc(-c2c(C#N)[n+]([O-])c3cc(C(F)(F)F)ccc3[n+]2[O-])cc1	2.44	–	–	–	–	–
COc1ccc(-c2c(C#N)[n+]([O-])c3cc(F)ccc3[n+]2[O-])cc1	> 20	–	–	–	–	–
N#Cc1c(-c2ccc(F)cc2)[n+]([O-])c2cc(Cl)c(Cl)cc2[n+]1[O-]	> 10	–	–	–	–	–
Cc1ccc(-c2c(C#N)[n+]([O-])c3cc(F)ccc3[n+]2[O-])cc1	> 10	–	–	–	–	–
Cc1ccc(-c2c(C#N)[n+]([O-])c3ccccc3[n+]2[O-])cc1	3.46	–	–	–	–	–
O=C(O)c1c(-c2ccc(Cl)cc2)[n+]([O-])c2ccccc2[n+]1[O-]	> 10	–	–	–	–	–
Cc1ccc2c(c1)[n+]([O-])c(C#N)c(-c1ccc(OC(F)(F)F)cc1)[n+]2[O-]	0.75	0.38	8.12	10.8	21.4	0.51
COc1ccc2c(c1)[n+]([O-])c(C#N)c(-c1ccccc1)[n+]2[O-]	1.47	0.72	10.5	7.12	14.5	0.49
Cc1cc2c(cc1C)[n+]([O-])c(-c1ccc(F)cc1)c(C#N)[n+]2[O-]	1.26	0.93	18.8	14.9	20.4	0.73
COC(=O)c1ccc(-c2c(C#N)[n+]([O-])c3cc(C)ccc3[n+]2[O-])cc1	2.15	–	–	–	–	–
CCOC(=O)c1c(-c2ccccc2)[n+]([O-])c2cc(Cl)c(Cl)cc2[n+]1[O-]	> 7	–	–	–	–	–
N#Cc1c(-c2ccccc2)[n+]([O-])c2ccc(F)cc2[n+]1[O-]	> 10	–	–	–	–	–
N#Cc1c(-c2ccc(F)cc2)[n+]([O-])c2ccc(F)cc2[n+]1[O-]	5.78	–	–	–	–	–
N#Cc1c(-c2ccccc2)[n+]([O-])c2ccccc2[n+]1[O-]	2.35	–	–	–	–	–
CCN(CC)CCCC(C)Nc1ccnc2cc(Cl)ccc12 (stereo not given) [CHLOROQUINE]	–	–	110	–	–	–
N#Cc1c(-c2ccc(Cl)cc2)[n+]([O-])c2ccccc2[n+]1[O-]	1.01	0.41	9.73	9.63	23.6	0.41

SMILES	IC50 (Plasmodium falciparum [1]) [µM]	IC50 (Plasmodium falciparum [2]) [µM]	IC50 (KB) [µM]	selectivity ratio [3]	selectivity ratio [4]	Ratio IC50 [5]
N#Cc1c(-c2ccc(F)cc2)[n+]([O-])c2ccc(C(F)(F)F)cc2[n+]1[O-]	0.66	0.52	2.85	4.32	5.48	0.79
COc1ccc(-c2c(C#N)[n+]([O-])c3cc(Cl)ccc3[n+]2[O-])cc1	> 10	–	–	–	–	–
N#Cc1c(-c2ccc(OC(F)(F)F)cc2)[n+]([O-])c2cc(Cl)c(Cl)cc2[n+]1[O-]	> 10	–	–	–	–	–
CCOC(=O)c1c(-c2ccc(Cl)cc2)[n+]([O-])c2ccccc2[n+]1[O-]	> 10	–	–	–	–	–
COc1ccc2c(c1)[n+]([O-])c(C#N)c(-c1ccc(Cl)cc1)[n+]2[O-]	0.73	0.47	17.5	24	37.5	0.64
Cc1ccc(-c2c(C#N)[n+]([O-])c3cc(Cl)ccc3[n+]2[O-])cc1	> 10	–	–	–	–	–
CCOC(=O)c1c(-c2ccccc2)[n+]([O-])c2cc(C)c(C)cc2[n+]1[O-]	1.18	> 10	> 60	> 50	–	–
COC(=O)c1ccc(-c2c(C#N)[n+]([O-])c3cc(OC)ccc3[n+]2[O-])cc1	3.16	–	–	–	–	–
Cc1ccc2c(c1)[n+]([O-])c(C#N)c(-c1ccccc1)[n+]2[O-]	1.55	0.74	11.7	7.52	15.8	0.48
CCOC(=O)c1c(-c2ccccc2)[n+]([O-])c2ccc(C)cc2[n+]1[O-]	> 10	–	–	–	–	–
Cc1ccc(-c2c(C#N)[n+]([O-])c3cc(C)ccc3[n+]2[O-])cc1	1.3	0.95	25	19.2	26.2	0.73
N#Cc1c(-c2ccc(F)cc2)[n+]([O-])c2ccc(Cl)cc2[n+]1[O-]	5.83	–	–	–	–	–
COc1ccc(-c2c(C#N)[n+]([O-])c3cc(C)c(C)cc3[n+]2[O-])cc1	3.02	–	–	–	–	–
CCOC(=O)c1c(-c2ccccc2)[n+]([O-])c2ccc(OC)cc2[n+]1[O-]	> 10	–	–	–	–	–
COc1ccc2c(c1)[n+]([O-])c(C#N)c(-c1ccc(OC(F)(F)F)cc1)[n+]2[O-]	0.93	1.25	8.25	8.87	6.58	1.35
COc1ccc(-c2c(C#N)[n+]([O-])c3cc(OC)ccc3[n+]2[O-])cc1	2.29	–	–	–	–	–
COc1ccc(-c2c(C#N)[n+]([O-])c3cc(C)ccc3[n+]2[O-])cc1	2.77	–	–	–	–	–
N#Cc1c(-c2ccccc2)[n+]([O-])c2ccc(Cl)cc2[n+]1[O-]	> 5	–	–	–	–	–
COc1ccc(-c2c(C#N)[n+]([O-])c3ccccc3[n+]2[O-])cc1	3.14	–	–	–	–	–
